ChEMBL document CHEMBL1142555, “Cytotoxic activity of some phenanthroindolizidine N-oxide alkaloids from Cynanchum vincetoxicum” (J Nat Prod, 2000)

How the values were obtained:
[1] = Cytotoxicity against drug-resistant human KB31 cells after 72 hrs by MTS reduction assay; format: functional, cell-based; conditions: KB 3-1, 72 h, in the assay text read “drug-sensitive” for “drug-resistant”
In short: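 KB-3-1 cells grown as monolayers in DMEM with 10% FBS at 37 °C and 5% CO2, harvested by trypsin at 70-80% confluence and seeded at 4 × 10^3/well for 24 h. Dilutions of DMSO stock in medium were added (DMSO ≤0.25% final, also in controls), six wells per concentration, for 72 h. Viable cells were read by MTS/PMS, 50 min, A492. IC50 came from three passages.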

[2] = Cytotoxicity against multidrug-resistant human KBV1 cells after 72 hrs by MTS reduction assay; format: functional, cell-based; conditions: KB-V1, 72 h
In short: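 KB-V1 multidrug-resistant line (P-170 glycoprotein) kept without vinblastine, using passages 5-15, in DMEM/10% FBS at 37 °C and 5% CO2. Cells were trypsinized at 60-70% confluence and seeded at 7 × 10^3/well for 24 h. Compound was added in medium (DMSO ≤0.25%), six replicates per concentration, for 72 h. Read-out was MTS/PMS, 50 min, A492. IC50 came from three separate passages.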

[3] = Resistance index, ratio of IC50 for human KBV1 cells to IC50 for human KB31 cells; format: functional
In short: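 Ratio of the IC50 in KB-V1 cells to the IC50 in parental KB-3-1 cells, each from a 72-h MTS/PMS proliferation assay (A492) run in parallel under the same dosing conditions (DMSO ≤0.25%, six replicates per concentration, three separate determinations).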

Row | Structure (SMILES) | IC50 [1] [nM] | IC50 [2] [nM] | Ratio [3]
1 | COc1ccc2c3c(c4cc(OC)c(OC)cc4c2c1)[C@@H](O)[C@H]1CCC[N+]1([O-])C3 (stereo not given in full) | 100 | 160 | 
2 | COc1ccc(C2=C(c3ccc(OC)c(OC)c3)C[C@H]3CCC[N+]3([O-])C2)cc1 (stereo not given in full) | 2550 | 3300 | 
3 | COc1ccc2c3c(c4cc(OC)c(OC)cc4c2c1)C[C@H]1CCC[N+]1([O-])C3 (stereo not given in full) | 110 | 160 | 
4 | COC(=O)c1ccccc1-c1c2ccc(=N)cc-2oc2cc(N)ccc12.Cl [RHODAMINE123] | 1400 | > 500000 | 500
5 | CC[C@]1(O)C[C@@H]2CN(CCc3c([nH]c4ccccc34)[C@@](C(=O)OC)(c3cc4c(cc3OC)N(C)[C@H]3[C@@](O)(C(=O)OC)[C@H](OC(C)=O)[C@]5(CC)C=CCN6CC[C@]43[C@@H]65)C2)C1 [VINBLASTINE] |  |  | 210
